Assays:
[1] = Induction of microtubule depolymerization in rat A10 cells by indirect immunofluorescence method; type: cell-based
Summary of the method: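 A-10 cells, which arrest in interphase, used to score loss of interphase microtubules. EC50 values calculated per an earlier method, minimum of three independent experiments.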

MDA-MB-435 (human) = assay: Antiproliferative activity against human MDA-MB-435 cells by SRB assay
HeLa [2] = assay: Antiproliferative activity against human HeLa cells expressing wild type beta3 tubulin by SRB assay; type: functional, cell-based
[3] = Inhibition of bovine brain tubulin polymerization assessed as reduction in tubulin assembly pretreated for 15 mins followed by GTP addition by spectrophotometric method; set-up: species or system Bos taurus
Summary of the method: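 Placed on ice, then 0.4 mM GTP (final) added. Turbidity read at 350 nm after a jump from 0 °C to 30 °C.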

Bos taurus [4] = species: Bos taurus; assay: Inhibition of [3H]colchicine binding to bovine brain tubulin at 5 uM measured after 10 mins by scintillation counting method relative to control
Summary of the method: (§1)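 Reactions of 0.1 mL held 1.0 μM bovine brain tubulin, 5.0 μM [3H]colchicine, inhibitor at 1.0 or 5.0 μM, colchicine-binding stabilizing components and 5% DMSO, assembled on ice with tubulin added last. Incubated 10 min at 37 °C, stopped with ice water, filtered through DEAE-cellulose filters. Bound radiolabel counted by scintillation.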

Bos taurus [5] = species: Bos taurus; assay: Inhibition of [3H]colchicine binding to bovine brain tubulin at 1 uM measured after 10 mins by scintillation counting method relative to control; summary of the method: as §1
SK-OV-3 = assay: Antiproliferative activity against human SKOV3 cells by SRB assay; type: functional, cell-based
[6] = Antiproliferative activity against human SKOV3-MDR1-M6/6 cells by SRB assay; type: functional
[7] = Resistance index, ratio of IC50 for human SKOV3-MDR1-M6/6 cells to IC50 for human SKOV3 cells; type: functional
Summary of the method: (§2)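 Antiproliferative IC50 by SRB assay (cellular protein) in each isogenic pair: SK-OV-3 parental versus Pgp-expressing, and parental HeLa versus wild-type βIII-tubulin-expressing HeLa. Rr is the IC50 ratio of the modified line to the parental line. At least three independent experiments, each in triplicate, mean ± SD.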

HeLa [8] = assay: Antiproliferative activity against human HeLa cells by SRB assay; type: functional, cell-based
HeLa [9] = assay: Resistance index, ratio of IC50 for human HeLa cells expressing wild type beta3 tubulin to IC50 for human HeLa cells; type: functional; summary of the method: as §2
[10] = Retention time of the compound in human liver microsomes at 20 uM by LC-MS/MS analysis; type: ADME, microsome
Summary of the method: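 Human liver microsomes (both genders; 1.0 mg/mL) in 100 mM PBS pH 7.4 with 3 mM MgCl2 and 10 mM NADPH, preincubated at 37 °C. Reaction started with compound at 20 μM final (from DMSO stock); propranolol 5 μM as control. Aliquots at 0 and 60 min quenched in ice-cold ACN. Analysed by LC/MS/MS on a C18 column, 5–75% B gradient over 30 min, ESI.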

| SMILES | EC50 [1] [nM] | IC50 (MDA-MB-435 (human)) [nM] | IC50 (HeLa [2]) [nM] | IC50 [3] [nM] | inhibition (Bos taurus [4]) [%] | inhibition (Bos taurus [5]) [%] | IC50 (SK-OV-3) [nM] | IC50 [6] [nM] | Ratio IC50 [7] | IC50 (HeLa [8]) [nM] | Ratio IC50 (HeLa [9]) | Retention_time [10] [min] |
| --- | --- | --- | --- | --- | --- | --- | --- | --- | --- | --- | --- | --- |
| COc1ccc(CN(C)c2nc(C)nc3c2CCC3)cc1 | > 10000 | 450 | – | – | – | – | – | – | – | – | – | – |
| Cc1nc2c(c(N(C)c3ccc([S+](C)[O-])cc3)n1)CCC2 (configuration not stated) | 31 | 7.9 | 10 | 1100 | 93 | 79 | 12.6 | 19.9 | 1.6 | 6.8 | 1.5 | 7.9 |
| Cc1nc2c(c(N(C)c3ccc(O)cc3)n1)CCC2 | 5560 | 405 | – | – | – | – | – | – | – | – | – | – |
| COc1ccc([C@@H](C)N(C)c2nc(C)nc3c2CCC3)cc1 | > 10000 | – | – | – | – | – | – | – | – | – | – | – |
| COc1ccc(N(C)c2nc(C)nc3c2CCC3)cc1 | 26 | – | 9.6 | 1600 | 92 | 70 | – | 16.4 | – | 12 | – | – |
| COc1ccc([C@H](C)N(C)c2nc(C)nc3c2CCC3)cc1 | > 10000 | – | – | – | – | – | – | – | – | – | – | – |
| CNc1ccc(N(C)c2nc(C)nc3c2CCC3)cc1 | 45 | 20 | – | – | – | – | 36.3 | 49.7 | 1.4 | 31 | 0.6 | – |
| Cc1nc2c(c(N(C)c3ccc(S(C)(=O)=O)cc3)n1)CCC2 | > 10000 | – | – | – | – | – | – | – | – | – | – | 9.6 |
| Cc1nc2c(c(N(C)c3ccc(N)cc3)n1)CCC2 | 5120 | 1220 | – | – | – | – | – | – | – | – | – | – |
| COc1ccc(N(C)c2nc(C)nc3c2CCC3)cc1C | 56 | 18.4 | 20.6 | 1100 | 83 | 59 | 23.9 | 47.5 | 2 | 22.8 | 0.9 | – |
| Cc1nc2c(c(N(C)c3ccc4c(c3)CCO4)n1)CCC2 | 70 | 12.1 | 15.1 | 1200 | 85 | 64 | 18.7 | 29.8 | 1.6 | 16 | 0.9 | – |
| COc1ccc(/C=C\c2cc(OC)c(OC)c(OC)c2)cc1O [COMBRETASTATIN A4] | 13 | 3.4 | – | – | – | – | – | 6.6 | – | – | – | – |
| Cc1nc2c(c(N(C)c3ccc(N(C)C)cc3)n1)CCC2 | 40 | 8.2 | 9.8 | 1200 | 85 | 65 | 13 | 22.6 | 1.7 | 11.3 | 0.9 | – |

— ChEMBL document CHEMBL4219224, “Structure based drug design and in vitro metabolism study: Discovery of N-(4-methylthiophenyl)-N,2-dimethyl-cyclopenta[d]pyrimidine as a potent microtubule targeting agent” (Bioorg Med Chem, 2018)
